Shown are actives, neighbours in structure and some others; about 2.2% of the full set was active somewhere.
Scp1 inh: Scp-1 phosphatase inhibitors, primary screen, biochemical, colorimetric, uHTS; Carboxy-terminal domain RNA polymerase II polypeptide A small phosphatase 1 (Homo …; 340,000 tested, 0.88% active; Recombinant Scp1, phosphopeptide, malachite green phosphate absorbance; inhibition, % at 20 µM;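 active = inhibition above about 50% at 20 µM, limit read from the data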;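 also: plate controls were DMSO wells with enzyme for no effect and wells lacking enzyme for full effect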
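Material – SCP-1 phosphatase catalytic domain, residues 76-261 · Buffer or medium – Acidic Tris acetate buffer with magnesium and detergent · Also added – Phospho 17-mer peptide substrate · Compound – single 20 µM dose, 1% DMSO · Times – 45 min room-temperature reaction, 5 min colour, 30 min stabiliser · Technique – Phosphate-binding colour reagent, absorbance read at 630 nm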
GRK2 inh: compounds blocking aptamer binding on GRK2 – biochemical, human GRK2, bead flow cytometry, HTS, primary screen; Beta-adrenergic receptor kinase 1 (Homo sapiens), P25098; FAM-aptamer displacement from GRK2; inhibition of aptamer binding, % at 10 µM; 330,000 tested, 0.59% active;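 active = inhibition of aptamer binding above 40%, roughly 3 SD of noise, on plates passing a quality check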;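 also: median bead fluorescence of bound FAM aptamer so fluorescent compounds give negative values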
DNMT1 block: human DNMT1 methyltransferase inhibitors, primary screen, biochemical, molecular beacon, fluorescence, HinP1I cleavage, uHTS; DNA (cytosine-5)-methyltransferase 1 (Homo sapiens), P26358; inhibition (reported as % activation of signal), % at 10 µM; 360,000 tested, 0.83% active; AID 588458, 2011; in the data active = inhibition above about 50%
LMPTP block: LMPTP phosphatase inhibitors, primary screen, biochemical, fluorescence intensity, uHTS; Low molecular weight phosphotyrosine protein phosphatase (Homo sapiens), P24666; recombinant LMPTP-A, OMFP fluorogenic substrate; inhibition, % at 20 µM; 360,000 tested, 0.22% active; AID 651560, 2012;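 active = compounds that cut the enzyme signal by at least half of the control window in the single-dose screen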;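 also: plate controls were DMSO wells with enzyme plus substrate for no effect and substrate without enzyme for full effect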
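Assay system: LMPTP-A phosphatase enzyme | Input: 0.625 nM enzyme | Also added: Fluorogenic phosphatase substrate OMFP at 400 µM final | Compound dosing: One test concentration per compound, 20 µM, with 3% DMSO overall | Schedule: 50 min enzyme reaction at room temperature, protected from light | Signal: Fluorescence intensity | Benchmarks: no-enzyme and uninhibited controls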
SUMO1 PPI mod: modulators of SUMO1 protein-protein interactions, primary screen, biochemical, uHTS | Small ubiquitin-related modifier 1 (Homo sapiens), P63165 | SUMO1 binding to a labelled peptide, TR-FRET, 1 h | inhibition, % at 20 µM | 360,000 tested, 0.33% active | AID 602429, 2012; in the data active = inhibition above about 37%
Target sequence (P63165 whole entry, looked up): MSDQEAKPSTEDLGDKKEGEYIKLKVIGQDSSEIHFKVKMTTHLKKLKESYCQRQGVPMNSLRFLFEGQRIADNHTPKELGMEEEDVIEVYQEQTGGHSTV
STEP block: STEP phosphatase inhibitors, primary screen, biochemical, fluorescence intensity, uHTS; Tyrosine-protein phosphatase non-receptor type 5 (Homo sapiens), P54829; recombinant STEP, OMFP fluorogenic substrate; inhibition, % at 20 µM; 360,000 tested, 0.25% active;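 active = inhibition at 20 µM, scaled per plate between control wells, above about 37%, limit read from the data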;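 also: 0% = DMSO with enzyme and substrate and 100% = substrate only without enzyme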
Target sequence (P54829 whole entry, looked up): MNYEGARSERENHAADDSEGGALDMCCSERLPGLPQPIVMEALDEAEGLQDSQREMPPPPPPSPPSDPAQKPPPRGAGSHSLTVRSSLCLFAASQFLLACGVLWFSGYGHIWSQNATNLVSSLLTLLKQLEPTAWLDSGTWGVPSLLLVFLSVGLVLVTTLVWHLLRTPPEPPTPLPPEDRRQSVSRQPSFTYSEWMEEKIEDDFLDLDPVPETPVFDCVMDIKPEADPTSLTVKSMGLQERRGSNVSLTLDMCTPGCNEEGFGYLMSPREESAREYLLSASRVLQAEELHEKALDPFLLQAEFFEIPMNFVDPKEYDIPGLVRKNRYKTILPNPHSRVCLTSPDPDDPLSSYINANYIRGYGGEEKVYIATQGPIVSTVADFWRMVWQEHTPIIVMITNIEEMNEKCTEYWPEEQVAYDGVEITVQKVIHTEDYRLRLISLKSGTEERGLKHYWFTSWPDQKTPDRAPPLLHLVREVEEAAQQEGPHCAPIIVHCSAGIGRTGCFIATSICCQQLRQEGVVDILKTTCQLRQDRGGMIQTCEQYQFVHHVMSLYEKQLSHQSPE
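System: STEP phosphatase, cell-free reaction; Buffer or medium: Bis-Tris pH 6.0 buffer with DTT, detergent; Incubation: 20 min at room temperature, dark; Measured by: fluorescence, 480/540 nm.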
Scp-1 conf: Scp-1 phosphatase inhibitors, retest, confirmation, biochemical, colorimetric, single concentration; shares compounds with Scp1 inh; recombinant SCP-1 catalytic domain, phosphate release, malachite green absorbance; inhibition, % at 20 µM; 2,500 tested, 61% active; AID 540281, 2011;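 also: plate controls were DMSO with enzyme for no effect and buffer wells lacking enzyme for full effect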
MG interference: colorimetric readout interference by compounds, confirmation, artefact control for Scp-1 inhibitor project, biochemical, single concentration | shares compounds with Scp1 inh | Colorimetric interference counterscreen, malachite green absorbance 630 nm | apparent inhibition (interference), % at 20 µM | 2,500 tested, under 10 active | AID 540313, 2011;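 also: compounds added after enzyme reaction finished so only phosphate colour detection is probed; plate controls were DMSO wells with completed Scp-1 reaction for no effect and substrate wells lacking enzyme for full effect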
Scp-1 Tm shift: Scp-1 binding by thermal shift, confirmation, orthogonal assay for Scp-1 inhibitor project, biophysical, differential scanning fluorimetry | shares compounds with Scp1 inh | Recombinant SCP1, Sypro Orange thermal shift Tm | thermal shift relative to vanadate control, % at 40 µM | 1,500 tested, 25% active | AID 540329, 2011;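 active = substances whose mean melting-temperature shift, as a percentage of the reference inhibitor's shift, reaches about 5.3%, limit read from the data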;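 also: 0% = Tm of DMSO wells and 100% = Tm with sodium orthovanadate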
* marks the source's active call; other numbers are inactive results; . = no result shown.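 The calls were made as follows, unless noted: active = inhibition of at least 30% at 20 µM; inactive = the rest.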

SMILES	Scp1 inh	GRK2 inh	DNMT1 block	LMPTP block	SUMO1 PPI mod	STEP block	Scp-1 conf	MG interference	others
COCCN(Cc1ccc(C)cc1)C(=O)[C@H]1O[C@@H](n2cnc3c(N)ncnc32)[C@H](O)[C@@H]1O	.	.	10	-2	2	-3	.	.
CN(C(=O)c1cccc(NC(=O)Cc2cccc(NC(=O)C3CCCN(C(=O)C4CCCCC4)C3)c2)c1)C1CC1 (stereo not drawn)	0	.	-2	-1	1	-2	.	.
C[C@]12CCC3C(CC=C4C[C@@H](O)CC[C@@]43C)C1CCC2[C@]1(C)CCC(=O)O1 (stereo partly drawn)	58*	1	-1	-1	3	-3	-2	-12
CCOC(=O)c1ccc2c(c1)n(CC)c(/C=C/Nc1ccccc1)[n+]2CC	62*	0	5	-1	-3	-3	-10	-11
Cc1ccccc1N(CC(=O)N1CCN(Cc2ccccc2)CC1)S(C)(=O)=O	.	.	-5	0	-5	2	.	.
O=C(NC1CCCC1)C1C(c2ccc(C(F)(F)F)cc2)=Nc2ccccc2N1C(=O)c1cc2ccccc2[nH]1 (stereo not drawn)	.	.	.	0	-21	.	.	.
Nc1ccc2nc(CCCO)[nH]c2c1	-6	2	-12	1	-2	-1	.	.
Cc1cc(C(=O)O)cc(S(=O)(=O)NNC(=O)c2cccs2)c1C	53*	1	3	-1	5	2	-7	-13
Cc1ccc(OCC(=O)N/N=C/C=C/c2ccco2)cc1	73*	1	26	3	0	-1	59*	-10	Scp-1 Tm shift=7.5*
O=C(Nc1nccs1)C(Br)C(Br)c1ccccc1 (stereo not drawn)	-8	0	2	-1	-8	-1	.	.
CC(=O)CC1c2ccccc2C=C(c2ccsc2)N1c1ccc(-c2cccs2)cc1 (stereo not drawn)	.	.	.	1	-7	.	.	.
O=C(NC(Cc1ccccc1)c1nc2ccccc2[nH]1)C1CC(=O)N(c2ccc3c(c2)OCCO3)C1 (stereo not drawn)	72*	4	-11	0	2	-1	34*	-15	Scp-1 Tm shift=-6
CC[n+]1c(/C=C(\C)OC)sc2ccccc21	-1	.	5	23	1	1	.	.
Cc1cc(NC(=O)OC(C)(C)C)c(-n2nnnc2C(C(=O)c2ccccc2)N2CCOCC2)cc1C (stereo not drawn)	.	.	.	0	-2	.	.	.
C/C(=N\Nc1nncc2ccccc12)c1ccc(O)cc1	-1	0	-1	1	-4	0	.	.
COc1ccc(CC(=O)N(C)CC(=O)Nc2ccc(F)cc2)cc1S(=O)(=O)N1CCOCC1	-8	0	-1	-2	7	-3	.	.
COC(=O)c1ccc(/C=C/C(=O)OCC(=O)Nc2sccc2C(N)=O)cc1	2	0	-12	5	-9	-2	.	.
O=C1C=CC(=Nc2cccc3c2C(=O)c2ccccc2-3)O1	61*	.	42	13	-15	1	-20	-22
c1ccc(CN2CCC3CC2c2c3cccc2N2CCOCC2)cc1 (stereo not drawn)	.	.	3	0	2	0	.	.
CCN1C(=NCC2CC2)N[C@@H](c2cccc(C(F)(F)F)c2)C(C(=O)OC)=C1C	50*	0	4	0	-7	0	-14	-13
Cc1cccc(C(=O)NC2CCN(C(=O)NCc3ccccc3)CC2)c1	75*	0	5	0	0	0	60*	-11	Scp-1 Tm shift=-3
COc1cccc(C(=O)OCC(=O)Nc2sc3c(c2C(N)=O)CCC3)c1O	62*	5	48	11	34	5	72*	-6	Scp-1 Tm shift=9.7*
Cc1ccc2nc(/C(C#N)=C\c3ccc(N4CCCCC4)c([N+](=O)[O-])c3)[nH]c2c1	109*	39	50	2	-12	10	77*	-3	Scp-1 Tm shift=12*
COC(=O)C1=C(C(=O)OC)C2(OC1c1ccccc1C)C(=O)c1ccccc1C2=O (stereo not drawn)	56*	2	-2	2	-5	2	-10	-7
COc1ccc(NC(=S)N2CCC(C(=O)c3ccc(OC)cc3)CC2)cc1	0	1	0	1	4	6	.	.
SMILES	Scp1 inh	GRK2 inh	DNMT1 block	LMPTP block	SUMO1 PPI mod	STEP block	Scp-1 conf	MG interference	others
COCCn1c(SCC(=O)Nc2c(C)n(C)n(-c3ccccc3)c2=O)nnc1-c1ccncc1	-8	0	5	-1	-2	-1	.	.
CC1(C)CC(=O)C=C(c2cccc(OC(=O)c3ccc(Br)cc3)c2)C1=O	.	.	3	3	-18	1	.	.
C=CCc1cccc2cc(C(=O)Nc3cccc(C(=O)O)c3)c(=O)oc12	19	0	.	.	.	.	.	.
Cc1cc2nc(-c3ccccc3)c(CC(C)(C)C)n2c(C)c1Br	.	.	15	2	4	0	.	.
CN(C)c1cccc(N=C2C=C(N3CCOCC3)CC(C)(C)C2)c1	99*	14	-3	-2	-3	-3	79*	-18	Scp-1 Tm shift=-10
Cc1cccc(-c2cc(NCCc3cccnc3)n3nccc3n2)c1	.	.	2	7	3	-4	.	.
NN1C(=O)/C(=C2/Sc3ccccc3N2CCCS(=O)(=O)O)SC1=S	84*	6	30	0	-7	29	73*	2	Scp-1 Tm shift=-11
CC(C)(C)CN1CCN(Cc2cccnc2)CC1CCO (stereo not drawn)	-2	0	-6	-2	2	0	.	.
O=C1OC(/C=C/c2ccccc2)=NC/1=C/C=C/c1ccccc1	70*	5	13	-1	-10	7	13	-3
N#Cc1ccccc1N1CCN(C(=O)c2ccc(NC(=O)c3ccc(Br)o3)cc2)CC1	60*	1	1	12	11	1	73*	-4	Scp-1 Tm shift=-1
